Data set [1] can be described thus: Inhibition of ERK in human A375SM cells harboring BRAF V600E mutant assessed as inhibition of RSK phosphorylation measured after 4 hrs by mesoscale electrochemiluminescent sandwich assay. The format is cell-based. As to conditions: A375-SM. The essentials:
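A375SM (BRAF V600E melanoma) cells, 10,000 per well, treated 4 h; lysed 20 min at 4 °C in Tris/NaCl/EGTA/EDTA/Triton/NaF buffer with protease and phosphatase inhibitors. Lysate captured with biotin anti-RSK1 on streptavidin MSD plate, detected with SULFO-TAG anti-pRSK (pThr359/Ser363) overnight at 4 °C; electrochemiluminescence read. IC50 from 11-point titration.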

The target of data set [2] is Mitogen-activated protein kinase 1 (Homo sapiens, UniProt P28482). The data set is described as follows: Inhibition of human ERK2 preincubated for 15 mins followed by addition of IMAP peptide substrate and ATP measured after 60 mins by IMAP-FP assay. The essentials: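 Final: 0.5 nM hERK2, 900 nM unlabeled + 80 nM labeled peptide, 30 µM ATP; 60 min, quenched with IMAP beads in binding buffer with 24 mM NaCl, read by fluorescence polarization after 60 min.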
Chain of Mitogen-activated protein kinase 1 (Homo sapiens, UniProt P28482) (P28482 whole entry): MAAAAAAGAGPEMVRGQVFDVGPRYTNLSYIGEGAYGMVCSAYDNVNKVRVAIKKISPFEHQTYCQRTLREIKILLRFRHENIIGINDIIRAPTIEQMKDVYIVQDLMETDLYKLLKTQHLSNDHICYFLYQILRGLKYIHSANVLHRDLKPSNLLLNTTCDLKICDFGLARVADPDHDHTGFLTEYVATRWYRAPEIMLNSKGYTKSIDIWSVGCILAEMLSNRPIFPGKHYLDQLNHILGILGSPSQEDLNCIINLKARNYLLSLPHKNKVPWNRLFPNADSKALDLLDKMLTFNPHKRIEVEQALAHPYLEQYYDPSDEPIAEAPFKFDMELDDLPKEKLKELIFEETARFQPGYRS

Data set [3] deals with Mitogen-activated protein kinase 1 (Mus musculus, UniProt P63085). Put plainly: Inhibition of mouse ERK2 preincubated for 15 mins followed by addition of IMAP peptide substrate and ATP measured after 60 mins by IMAP-FP assay.
Chain of Mitogen-activated protein kinase 1 (Mus musculus, UniProt P63085) (P63085 whole entry): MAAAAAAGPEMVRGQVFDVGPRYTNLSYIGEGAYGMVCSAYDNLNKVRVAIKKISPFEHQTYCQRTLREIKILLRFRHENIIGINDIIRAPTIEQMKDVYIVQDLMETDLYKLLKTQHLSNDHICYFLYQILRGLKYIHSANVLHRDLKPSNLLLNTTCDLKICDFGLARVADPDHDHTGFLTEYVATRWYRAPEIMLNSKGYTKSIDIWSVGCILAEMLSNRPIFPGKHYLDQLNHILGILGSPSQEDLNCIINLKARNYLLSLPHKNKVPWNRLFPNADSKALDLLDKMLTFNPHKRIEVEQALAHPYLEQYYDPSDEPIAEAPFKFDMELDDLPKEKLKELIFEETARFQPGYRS
Data set [4] is filed under the species Homo sapiens. The data set is described as follows: Selectivity ratio, ratio of IC50 for human ERK2 to IC50 for MEK1 (unknown origin).
Data set [5] is filed under the species Homo sapiens. Put plainly: Selectivity ratio, ratio of IC50 for human ERK2 to IC50 for RAF1 (unknown origin).
Data set [6] is filed under the species Homo sapiens. Put plainly: Selectivity ratio, ratio of IC50 for human ERK2 to IC50 for COT (unknown origin).
For data set [7], the species on record is Homo sapiens. The data set is described as follows: Selectivity ratio, ratio of IC50 for human ERK2 to IC50 for BRAF (unknown origin).
The target of the next data set is Cytochrome P450 3A4 (Homo sapiens, UniProt P08684). The data set is described as follows: Inhibition of CYP3A4 (unknown origin). The format is ADME.
Chain of Cytochrome P450 3A4 (P08684 whole entry): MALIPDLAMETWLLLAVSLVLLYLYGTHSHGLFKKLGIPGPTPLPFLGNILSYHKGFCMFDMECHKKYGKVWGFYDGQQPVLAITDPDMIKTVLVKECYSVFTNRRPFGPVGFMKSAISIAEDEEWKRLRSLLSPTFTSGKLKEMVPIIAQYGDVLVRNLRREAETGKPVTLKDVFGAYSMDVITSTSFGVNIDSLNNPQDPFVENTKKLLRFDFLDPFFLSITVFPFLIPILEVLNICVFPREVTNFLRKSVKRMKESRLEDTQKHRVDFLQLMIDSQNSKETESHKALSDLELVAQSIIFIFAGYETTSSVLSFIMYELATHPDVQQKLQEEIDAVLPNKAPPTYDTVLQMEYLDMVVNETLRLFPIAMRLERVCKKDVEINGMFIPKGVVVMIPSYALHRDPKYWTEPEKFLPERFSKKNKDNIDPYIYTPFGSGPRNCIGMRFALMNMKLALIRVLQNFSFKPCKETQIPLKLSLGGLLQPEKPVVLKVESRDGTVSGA
Data set [8] concerns the target Voltage-gated inwardly rectifying potassium channel KCNH2 (Homo sapiens, UniProt Q12809). Put plainly: Inhibition of human ERG.
A short description of data set [9]: Inhibition of ERK human A375 cells assessed as inhibition of RSK phosphorylation measured after 4 hrs by mesoscale electrochemiluminescent sandwich assay. Particulars: A-375, 4 h.
Data set [10] is described as follows: Inhibition of ERK (unknown origin) assessed as inhibition of RSK phosphorylation. Also noted: species or system Homo sapiens.
Data set [11] is described as follows: Solubility in human FaSSIF at pH 6.5. Format: physicochemical. The essentials: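 Solubility measured in human fasted-state simulated intestinal fluid at pH 6.5.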
For a further data set, the system named is A375-SM. Put plainly: Antiproliferative activity against human A375SM cells harboring BRAF V600E mutant measured after 96 hrs by Cell Titer-Glo assay. Format: functional, cell-based. In short, it runs like this: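 Cells in DMEM/10 mM HEPES/10% FBS added after compound, incubated 96 h at 37 °C, 5% CO2; equilibrated 15 min at room temperature, viability by CellTiter-Glo luminescence. IC50 from 10-point, 3-fold titration curves.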
Background: In ATP-based viability assays light output follows the ATP content of the culture.

Values after ≈ are worked out from the molar mass of the structure shown. Bounds are passed on as bounds.

In ChEMBL document CHEMBL4425122, “Discovery of 1-(1H-Pyrazolo[4,3-c]pyridin-6-yl)urea Inhibitors of Extracellular Signal-Regulated Kinase (ERK) for the Treatment of Cancers” (J Med Chem, 2016) one finds IC50, Ratio IC50 and solubility data, which are given here for 21 compounds.

Chain of Voltage-gated inwardly rectifying potassium channel KCNH2 (Q12809 whole entry): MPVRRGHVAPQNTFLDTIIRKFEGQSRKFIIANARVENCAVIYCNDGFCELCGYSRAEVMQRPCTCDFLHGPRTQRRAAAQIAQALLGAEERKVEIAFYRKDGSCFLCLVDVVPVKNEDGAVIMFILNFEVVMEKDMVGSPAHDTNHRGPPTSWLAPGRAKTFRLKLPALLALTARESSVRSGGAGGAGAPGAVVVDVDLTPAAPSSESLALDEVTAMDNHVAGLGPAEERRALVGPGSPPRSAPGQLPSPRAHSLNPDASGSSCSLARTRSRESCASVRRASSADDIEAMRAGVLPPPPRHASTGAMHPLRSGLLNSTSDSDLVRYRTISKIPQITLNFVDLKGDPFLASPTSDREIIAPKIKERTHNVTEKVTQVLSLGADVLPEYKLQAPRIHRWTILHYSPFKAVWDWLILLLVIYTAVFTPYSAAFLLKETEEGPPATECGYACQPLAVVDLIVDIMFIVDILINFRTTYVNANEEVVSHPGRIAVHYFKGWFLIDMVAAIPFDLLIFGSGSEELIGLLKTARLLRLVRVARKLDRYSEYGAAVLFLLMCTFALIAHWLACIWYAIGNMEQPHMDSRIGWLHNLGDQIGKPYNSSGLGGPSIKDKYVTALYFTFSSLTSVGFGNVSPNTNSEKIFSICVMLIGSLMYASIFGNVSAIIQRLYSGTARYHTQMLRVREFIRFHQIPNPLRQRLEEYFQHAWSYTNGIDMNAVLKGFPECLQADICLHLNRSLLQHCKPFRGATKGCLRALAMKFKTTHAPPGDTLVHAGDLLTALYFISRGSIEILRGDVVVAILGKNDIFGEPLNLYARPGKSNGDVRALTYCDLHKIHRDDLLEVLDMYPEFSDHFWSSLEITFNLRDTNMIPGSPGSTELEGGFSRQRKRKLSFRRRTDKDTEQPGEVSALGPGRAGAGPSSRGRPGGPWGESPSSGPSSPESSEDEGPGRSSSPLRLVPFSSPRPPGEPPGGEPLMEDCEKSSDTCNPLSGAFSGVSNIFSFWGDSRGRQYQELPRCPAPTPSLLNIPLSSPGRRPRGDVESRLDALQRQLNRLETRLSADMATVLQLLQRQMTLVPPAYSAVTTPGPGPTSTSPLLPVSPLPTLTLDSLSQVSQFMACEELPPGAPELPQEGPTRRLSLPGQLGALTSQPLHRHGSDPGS

As for `Cc1cc(-c2n[nH]c3cc(NC(=O)Nc4ccccc4)ncc23)ccn1`, the half-inhibitory concentration (IC50) (as a rule, the point on the concentration scale where inhibition reaches its midpoint) in [1] is > 10000 nM.

As to `Cc1cc(-c2n[nH]c3cc(Nc4ncc(-c5ccccc5)s4)ncc23)ccn1`, in [2], the IC50 was > 3000 nM.

Consider `Cc1cc(-c2n[nH]c3cc(NC(=O)OCc4ccccc4)ccc23)ccn1`, for which the half-inhibitory concentration (IC50) in data set [3] was > 3000 nM.

Turning to `Cc1cc(-c2n[nH]c3cc(NC(=O)OCc4ccccc4)ncc23)ccn1`, the 50% inhibitory concentration (IC50) in data set [3] is > 3000 nM.

Regarding `C[C@@H](NC(=O)Nc1cc2[nH]nc(-c3ccc(F)cc3)c2cn1)c1ccccc1`, the IC50 amounted to 360 nM in [1] and 0.8 nM in data set [2].

Turning to `Cc1cc(-c2n[nH]c3cc(Nc4nccs4)ncc23)ccn1`, in [2], the midpoint of inhibition, the IC50, lay at 56 nM.

On to `Cc1cc(-c2n[nH]c3cc(NC(=O)NCc4ccccc4)ncc23)ccn1`, for which the half-maximal inhibitory concentration (IC50) in data set [1] stood at 220 nM; in [3], 0.2 nM; in [2] it was 0.9 nM. The Ratio IC50 in the data set listed under Homo sapiens [4], in the data set listed under Homo sapiens [5], in the data set filed under Homo sapiens [6] and in the data set listed under Homo sapiens [7] was < 100 throughout.

As to `Cc1cc(-c2n[nH]c3cc(NC(=O)N[C@H](C)c4ccccc4)ncc23)cnn1`, the IC50 is 810 nM in data set [1] and 0.9 nM in [2].

`C[C@@H](NC(=O)Nc1cc2[nH]nc(-c3ccnc(F)c3)c2cn1)c1ccccc1`: the IC50 was 97 nM in [1], 29000 nM against Cytochrome P450 3A4, 0.3 nM in data set [2] and > 20000 nM in data set [8].

For `Cc1cc(-c2n[nH]c3cc(NC(=O)NCCc4ccccc4)ncc23)ccn1`, the half-inhibitory concentration (IC50) in data set [9] amounted to 110 nM.

Turning to `C[C@@H](NC(=O)Nc1cc2[nH]nc(-c3cnn(C)c3)c2cn1)c1ccccc1`, the 50% inhibitory concentration (IC50) in data set [1] is 110 nM; against Cytochrome P450 3A4, 380 nM; in [2] it was 0.3 nM; in data set [8], > 20000 nM.

For `Cc1cc(-c2n[nH]c3cc(NC(=O)N[C@@H](C)c4ccccc4)ncc23)ccn1`, in data set [9], the concentration for half-maximal inhibition (IC50) amounted to 1800 nM.

For `Cc1cc(-c2n[nH]c3cc(NC(=O)NC4CCc5ccccc54)ncc23)ccn1` (centres undefined), the half-inhibitory concentration (IC50) in data set [1] was 750 nM; in data set [2], 5 nM.

`C[C@@H](NC(=O)Nc1cc2[nH]nc(C3CC3)c2cn1)c1ccccc1`: the IC50 in data set [1] is 550 nM.

For the compound `O=C(Nc1ccc2[nH]nc(-c3ccncc3)c2c1)[C@@H]1CCN(CC(=O)N2CCN(c3ccc(-c4ncccn4)cc3)CC2)C1`, the IC50 is 57 nM in [10] and 39 nM with A375-SM. In data set [11], the concentration in solution (solubility) came to 38 µM (≈ 22.3 µg/mL).

`CCCc1n[nH]c2cc(NC(=O)N[C@H](C)c3ccccc3)ncc12`: the IC50 amounted to 350 nM in data set [1] and 2 nM in data set [2].

`Cc1cc(-c2n[nH]c3cc(NC(=O)CCc4ccccc4)ncc23)ccn1` registered an IC50 in data set [3] of 420 nM.

As for `C[C@@H](NC(=O)Nc1cc2[nH]nc(C3CCCC3)c2cn1)c1ccccc1`, the values for the IC50 in data set [1] and in data set [2] were 810 nM and 4 nM, respectively.

As for `COc1cc(-c2n[nH]c3cc(NC(=O)N[C@H](C)c4ccccc4)ncc23)ccn1`, the values for the half-maximal inhibitory concentration (IC50) in [1] and in [2] were 300 nM and 0.9 nM, respectively.

As for `Cc1cc(-c2n[nH]c3cc(NS(=O)(=O)NCc4ccccc4)ncc23)ccn1`, the 50% inhibitory concentration (IC50) in data set [2] came to 2400 nM.

With `Cc1cc(-c2n[nH]c3cc(NC(=O)N[C@H](C)c4ccccc4)ncc23)cc(C)n1`, the half-maximal inhibitory concentration (IC50) is 130 nM in data set [1], 780 nM at Cytochrome P450 3A4, 0.3 nM in [2] and > 20000 nM in data set [8].
